{
  "source": "BindingDB's records for doi:10.1021/acs.jmedchem.7b00924",
  "about": "(University of Copenhagen, 2017)",
  "molecular_target": "T1, Sodium- and chloride-dependent betaine transporter (Mus musculus, UniProt P31651)",
  "T1 sequence (P31651 whole entry)": "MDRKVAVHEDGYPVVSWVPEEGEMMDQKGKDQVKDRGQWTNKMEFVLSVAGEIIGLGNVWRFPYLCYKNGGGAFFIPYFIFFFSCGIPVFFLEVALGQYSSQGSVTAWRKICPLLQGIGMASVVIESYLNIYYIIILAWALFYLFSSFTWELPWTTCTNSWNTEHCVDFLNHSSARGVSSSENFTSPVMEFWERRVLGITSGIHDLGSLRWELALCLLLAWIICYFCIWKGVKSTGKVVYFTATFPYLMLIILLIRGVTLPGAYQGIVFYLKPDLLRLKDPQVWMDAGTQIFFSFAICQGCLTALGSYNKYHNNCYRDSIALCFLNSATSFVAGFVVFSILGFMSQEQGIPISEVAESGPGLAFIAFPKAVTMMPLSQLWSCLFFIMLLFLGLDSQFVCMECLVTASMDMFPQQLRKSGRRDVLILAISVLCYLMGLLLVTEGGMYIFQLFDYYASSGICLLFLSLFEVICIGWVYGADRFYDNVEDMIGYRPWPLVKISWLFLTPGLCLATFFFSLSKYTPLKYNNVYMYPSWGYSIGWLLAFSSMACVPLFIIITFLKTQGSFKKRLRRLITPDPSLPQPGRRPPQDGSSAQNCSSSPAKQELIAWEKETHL",
  "assay": "Inhibition of mouse BGT1 expressed in HEK293 cells assessed as reduction in [3H]GABA uptake after 3 mins by scintillation counting method",
  "summary_of_the_method": "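HEK293 lines stably expressing a single mouse GAT subtype, kept under blasticidin-S (5 µg/mL) selection. Cells were assayed about 24 h after plating with 30 nM [3H]GABA plus varying compound concentrations for 3 min at 37 °C in HBSS buffered with 20 mM HEPES (1 mM CaCl2, 1 mM MgCl2, pH 7.4). Cells were washed ice-cold and radioactivity counted. IC50 came from sigmoidal variable-slope fits.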",
  "data": [
    {"smiles": "O=C(NC1CCN(Cc2cccc(OC(F)(F)F)c2)CC1)c1ccc(Cl)cc1Cl", "values": [
      {"measurement": "IC50", "result": 126, "unit": "µM"}
    ]}
  ]
}
